Calls of active or inactive are those of the source. The calls are words filed in the database; no cut-off is given here.
Tests used:
Beta-glucuronidase = Beta-glucuronidase (Escherichia coli (strain K12), UniProt P05804); assay: Prodrug conversion assessed as Escherichia coli beta-glucuronidase mediated MMAE formation after 5 hrs using albumin-conjugated compound by HPLC/HRMS analysis; format: ADME; conditions: isolated protein
Procedure, shortened: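 Prodrug 0.49 mg.mL-1 was held in 5 % human serum albumin solution at 37 °C for 4 h to form the albumin adduct. The mixture was diluted 1:3 with 0.02 M phosphate buffer (pH 7), then E. coli β-glucuronidase was added. Analysis was by C18 HPLC coupled to ESI-HRMS in positive ion mode.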

LS174T [1] = assay: Inhibition of anchorage-independent colony formation in 3D culture of human LS174T cells at 5 nM measured after 3 days by soft agar colony formation assay; format: functional, cell-based
Procedure, shortened: (§1)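 LS174T cells (early passage, <10) were grown in EMEM with 10 % FBS. 20x10³ isolated cells were seeded in 0.35 % agarose over a 0.6 % agarose base layer. Colonies grew for 10 days, with fresh medium every 3 days. They were then treated for 3 days at 5 nM, without or with β-glucuronidase (3700 U/well). Colony size was measured by macroscope imaging; mean ± s.e.m. of 5 independent experiments.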

LS174T [2] = assay: Inhibition of anchorage-independent colony formation in 3D culture of human LS174T cells at 5 nM measured after 3 days in presence of beta-glucuronidase by soft agar colony formation assay; format: functional, cell-based; procedure, shortened: as §1
LS174T [3] = assay: Antitumor activity against human LS174T cells xenografted in athymic Balb/c mouse assessed as tumor growth inhibition at 3 mg/kg, iv administered on day 17 and 24; format: functional, organism-based
Procedure, shortened: (§2)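 Eight-week-old male nude mice were implanted subcutaneously in the dorsal flank with 1x10⁶ LS174T cells in PBS/50 % Matrigel (day 0). Mice were randomized into groups of 6 and given iv doses in PBS–2 % DMSO, with a vehicle-injected control group. Tumor length and width were measured by caliper three times weekly; volume = length x width²/2.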

[4] = Toxicity in athymic Balb/c mouse xenografted with human LS174T cells assessed as effect on body weight at 3 mg/kg, iv administered on day 17 and 24 measured three times a week; format: organism-based; conditions: in vivo
Procedure, shortened: (§3)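 LS174T subcutaneous xenografts (1x10⁶ cells in PBS/50 % Matrigel) were set up in eight-week-old male nude mice. Groups of 6 received iv injections in PBS–2 % DMSO, with a vehicle control group. Body weight was recorded three times weekly. Mice were euthanized when tumor volume exceeded 2 cm³.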

Albumin = Albumin (Homo sapiens, UniProt P02768); assay: Binding affinity to human serum albumin at 0.49 mg/ml after 4 hrs by HPLC/HRMS analysis; conditions: isolated protein
Albumin, sequence (P02768 whole entry): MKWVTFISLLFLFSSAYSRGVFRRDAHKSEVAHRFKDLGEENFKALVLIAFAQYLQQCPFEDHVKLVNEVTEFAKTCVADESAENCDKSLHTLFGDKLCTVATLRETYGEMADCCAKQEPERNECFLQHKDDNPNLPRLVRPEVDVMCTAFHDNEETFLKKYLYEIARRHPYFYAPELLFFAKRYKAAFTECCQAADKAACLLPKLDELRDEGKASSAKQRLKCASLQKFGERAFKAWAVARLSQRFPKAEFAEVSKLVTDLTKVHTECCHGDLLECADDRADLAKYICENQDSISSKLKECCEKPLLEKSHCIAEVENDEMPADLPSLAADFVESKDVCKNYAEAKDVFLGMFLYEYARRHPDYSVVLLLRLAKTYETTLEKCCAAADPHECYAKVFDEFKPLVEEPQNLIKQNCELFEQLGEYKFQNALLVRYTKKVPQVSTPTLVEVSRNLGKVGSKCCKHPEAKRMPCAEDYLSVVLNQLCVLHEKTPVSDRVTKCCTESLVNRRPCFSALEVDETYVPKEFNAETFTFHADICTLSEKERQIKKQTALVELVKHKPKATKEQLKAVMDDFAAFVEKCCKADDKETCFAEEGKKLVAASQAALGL

LS174T [5] = assay: Antitumor activity against human LS174T cells xenografted in athymic Balb/c mouse assessed as tumor growth inhibition at 2 mg/kg, iv administered on day 17 and 24; format: functional, organism-based; procedure, shortened: as §2
[6] = Toxicity in athymic Balb/c mouse xenografted with human LS174T cells assessed as effect on body weight at 2 mg/kg, iv administered on day 17 and 24 measured three times a week; format: organism-based; conditions: in vivo; procedure, shortened: as §3

Beta-glucuronidase, sequence (P05804 whole entry): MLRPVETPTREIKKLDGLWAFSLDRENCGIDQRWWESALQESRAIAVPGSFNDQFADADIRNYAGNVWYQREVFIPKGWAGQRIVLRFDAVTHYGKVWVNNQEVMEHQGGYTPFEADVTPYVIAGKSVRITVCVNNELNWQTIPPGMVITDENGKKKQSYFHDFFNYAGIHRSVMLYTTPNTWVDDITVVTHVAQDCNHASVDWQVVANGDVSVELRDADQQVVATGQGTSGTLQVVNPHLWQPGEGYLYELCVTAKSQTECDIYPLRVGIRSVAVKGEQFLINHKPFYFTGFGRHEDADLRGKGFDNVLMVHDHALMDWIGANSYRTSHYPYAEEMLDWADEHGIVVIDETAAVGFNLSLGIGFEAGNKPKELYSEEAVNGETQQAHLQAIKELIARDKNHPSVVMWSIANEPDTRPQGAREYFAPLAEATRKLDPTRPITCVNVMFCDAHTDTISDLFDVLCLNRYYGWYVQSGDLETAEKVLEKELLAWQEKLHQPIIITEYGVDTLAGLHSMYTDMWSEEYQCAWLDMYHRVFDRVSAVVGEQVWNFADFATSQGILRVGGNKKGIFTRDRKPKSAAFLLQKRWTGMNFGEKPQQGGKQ

SMILES | Drug metabolism (Beta-glucuronidase) | inhibition (LS174T [1]) | inhibition (LS174T [2]) | TGI (LS174T [3]) | Activity [4] | Activity (Albumin) | TGI (LS174T [5]) | Activity [6]
CC[C@H](C)[C@@H]([C@@H](CC(=O)N1CCC[C@H]1[C@H](OC)[C@@H](C)C(=O)N[C@H](C)[C@@H](O)c1ccccc1)OC)N(C)C(=O)[C@@H](NC(=O)[C@H](C(C)C)N(C)C(=O)OCc1ccc(NC(=O)OC(Cc2cn(CCOCCOCCOCCOCCOCCOCCOCCOCCOCCOCCNC(=O)CCCCCN3C(=O)C=CC3=O)nn2)c2ccc(O[C@@H]3O[C@H](C(=O)O)[C@@H](O)[C@H](O)[C@H]3O)c([N+](=O)[O-])c2)c(COC(=O)N(C)[C@H](C(=O)N[C@H](C(=O)N(C)[C@@H]([C@@H](C)CC)[C@@H](CC(=O)N2CCC[C@H]2[C@H](OC)[C@@H](C)C(=O)N[C@H](C)[C@@H](O)c2ccccc2)OC)C(C)C)C(C)C)c1)C(C)C (stereo not given in full) | Metabolite_Detected | inactive | Active | Active | Non-Toxic | Active |  | 
CC[C@H](C)[C@@H]([C@@H](CC(=O)N1CCC[C@H]1[C@H](OC)[C@@H](C)C(=O)N[C@H](C)[C@@H](O)c1ccccc1)OC)N(C)C(=O)[C@@H](NC(=O)[C@H](C(C)C)N(C)C(=O)OC(Cc1cn(CCOCCOCCOCCOCCOCCOCCOCCOCCOCCOCCNC(=O)CCCCCN2C(=O)C=CC2=O)nn1)c1ccc(O[C@@H]2O[C@H](C(=O)O)[C@@H](O)[C@H](O)[C@H]2O)c([N+](=O)[O-])c1)C(C)C (stereo not given in full) |  | inactive | Active |  |  |  | Active | Non-Toxic

Reference: ChEMBL document CHEMBL4368881, “A β-glucuronidase-responsive albumin-binding prodrug programmed for the double release of monomethyl auristatin E” (Medchemcomm, 2018)
